# Compounds with a hit are over-represented: about 2.8% of the library has one in this group of screens.
# NPY Y1 blocker = blocks the human neuropeptide Y Y1 receptor | P25929 | inhibition, % at 3.6 µM | actives 1% (n = 200,000) | HEK293-CNG Y1 cells, membrane potential fluorescence; NPY at EC95, then isoproterenol;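 active = inhibition above the campaign mean inhibition of all tested compounds plus 3 SD, cut at about 20% in these data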
# Target sequence (P25929 whole entry, looked up): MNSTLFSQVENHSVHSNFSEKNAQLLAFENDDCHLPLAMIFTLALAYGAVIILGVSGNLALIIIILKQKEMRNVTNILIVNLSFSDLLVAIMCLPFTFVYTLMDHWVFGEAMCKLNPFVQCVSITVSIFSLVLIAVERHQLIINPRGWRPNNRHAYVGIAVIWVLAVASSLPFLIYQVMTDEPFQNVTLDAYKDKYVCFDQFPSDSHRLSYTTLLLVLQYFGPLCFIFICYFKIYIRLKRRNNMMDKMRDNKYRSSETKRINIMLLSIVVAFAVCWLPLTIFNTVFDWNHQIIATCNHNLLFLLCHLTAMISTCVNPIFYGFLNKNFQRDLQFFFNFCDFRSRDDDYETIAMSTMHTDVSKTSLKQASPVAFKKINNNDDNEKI
#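 material = HEK293 cells with Y1 receptor plus CNG channel | also added = NPY 25 nM then isoproterenol 1 µM plus Ro 20-1724 25 µM | schedule = dye 3 h, compound 60 min room temperature, stimulation 45 min | measured by = membrane potential fluorescence | benchmarks = high control isoproterenol alone, low control NPY with isoproterenol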
# EP2 modulator = EP2 receptor (human) modulation | actives 0.83% (n = 260,000) | P43116 | AID 940 | EP2-expressing cells, cAMP HTRF FRET, PGE2 co-stimulation | induction, % at 25 µM;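 active = compounds whose cAMP rise, as percent of the full-agonist control response, exceeds 60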;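 note: rat C6 glioma line stably carrying human EP2 under a CMV promoter; the protocol text gives 20 µM as final concentration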
# Target sequence (P43116 whole entry, looked up): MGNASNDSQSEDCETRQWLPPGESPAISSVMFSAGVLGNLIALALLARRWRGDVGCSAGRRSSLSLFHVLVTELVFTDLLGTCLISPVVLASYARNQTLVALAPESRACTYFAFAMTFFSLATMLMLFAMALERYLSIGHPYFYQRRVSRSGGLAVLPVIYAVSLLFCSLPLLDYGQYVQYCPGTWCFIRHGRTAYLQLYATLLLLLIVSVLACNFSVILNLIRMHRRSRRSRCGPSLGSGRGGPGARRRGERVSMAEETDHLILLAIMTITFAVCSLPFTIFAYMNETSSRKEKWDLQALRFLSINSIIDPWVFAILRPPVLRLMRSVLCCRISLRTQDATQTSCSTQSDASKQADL
# NPY1 pot ag = human NPY-Y1 potentiation or agonism, primary screen | P25929 | NPY-Y1 expressing cells, potentiator/agonist activation | activation, % at 3.6 µM | actives 0.37% (n = 220,000) | AID 1304; in the data active = activation above about 33%, passing the limit was not always enough;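 note: cells stimulated with NPY at EC10 then isoproterenol at EC100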
# NPY-Y2 antag = antagonists of human neuropeptide Y receptor Y2; P49146; AID 793; actives 0.99% (n = 140,000); inhibition, % at 2.7 µM; NPY-Y2 expressing cells, antagonist mode; in the data active = inhibition above about 17%
# NPY2 pot ag = potentiates or activates human NPY-Y2 receptor; cells expressing NPY-Y2, potentiator/agonist read-out; activation, % at 3.6 µM; actives 0.45% (n = 220,000); AID 1359; in the data active = activation above about 27%;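 note: cells stimulated with NPY near EC25 plus isoproterenol at EC100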
# EP2 antag = blocks the human prostaglandin E2 receptor EP2; P43116; C6 glioma cells expressing human EP2, cAMP TR-FRET; cells stimulated with saturating PGE2; inhibition, % at 25 µM; actives 0.52% (n = 260,000);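 active = percent inhibition above 40 after rounding to a whole number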;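 note: rat C6 glioma host cells with rolipram phosphodiesterase inhibitor present; the protocol text gives 20 µM as final concentration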
# NPY-Y1 pot conf = confirmation of human NPY-Y1 receptor potentiators or agonists. cell-based NPY-Y1 potentiator/agonist assay. activation, % at 3.6 µM. actives 20% (n = 280). shares compounds with NPY1 pot ag; in the data active = activation above about 45%;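 note: cells challenged with NPY at its EC10 plus isoproterenol stimulus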
# NPY-Y2 counter = potentiates or activates NPY-Y2, counter-screen for NPY-Y1 hits. shares compounds with NPY1 pot ag. HEK293-CNG cells, membrane-potential fluorescence (FLIPR), 1536-well. activation, % at 3.6 µM. actives 20% (n = 280). AID 1649; in the data active = activation above about 33%
# NPY-Y1 ag = counter-screen for NPY-Y1 potentiators: agonists of human NPY-Y1 | shares compounds with NPY1 pot ag | HEK293 Y1-CNGC, membrane potential fluorescence, agonist mode | activation, % at 3.6 µM | AID 1697 | actives 50% (n = 280);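 active = percent activation above the mean of DMSO-only control wells plus 3 SD of those wells, cut at about 18% in these data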;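 note: cells challenged with isoproterenol plus Ro 20-1724 with no NPY in test wells; Y1 agonism lowers isoproterenol-driven cAMP and reduces probe fluorescence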
# NPY-Y2 ag = human NPY-Y2 agonism as NPY-Y1 counter-screen; shares compounds with NPY1 pot ag; HEK293 Y2-CNGC, membrane potential fluorescence, agonist mode; activation, % at 3.6 µM; actives 67% (n = 280); AID 1698;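 active = activation above the solvent-only control wells' mean plus 3 SD, cut at about 11% in these data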;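 note: agonism lowers cAMP so well fluorescence drops in active wells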
# CNGC counter = counter-screen for NPY-Y1 potentiators or agonists: CNG channel inhibitors. shares compounds with NPY1 pot ag. HEK293-CNG parental, isoproterenol cAMP, membrane potential fluorescence. inhibition, % at 3.6 µM. actives 42% (n = 280). AID 1704;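 active = inhibition above the mean of stimulated solvent-only control wells plus 3 SD, cut at about 22% in these data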
# Hits are given with their value; n = inactive; x = no result shown.
SMILES,NPY Y1 blocker,EP2 modulator,NPY1 pot ag,NPY-Y2 antag,NPY2 pot ag,EP2 antag,NPY-Y1 pot conf,NPY-Y2 counter,NPY-Y1 ag,NPY-Y2 ag,CNGC counter
Cn1c(=O)c2cc(S(=O)(=O)NCC(O)COc3ccccc3)ccc2n(C)c1=O (centres undefined),x,n,x,x,x,n,x,x,x,x,x
CC(C)(C)OC(=O)NCCCCCNC(=O)c1[nH]cnc1C(=O)N[C@@H](Cc1ccccc1)C(=O)OCc1ccccc1,n,n,58,x,n,n,47,n,32,19,28
COc1ccc(S(=O)(=O)Nc2ccc(F)cc2)cc1N(C)S(=O)(=O)c1ccc(Cl)cc1,n,n,n,n,n,n,x,x,x,x,x
COc1ccc(-c2nc3cnccn3c2NCc2ccccc2)cc1CO,x,n,x,x,x,x,x,x,x,x,x
COc1ccc2cc(C)c3nnc(SCC(=O)c4ccc5c(c4)OCCO5)n3c2c1,x,n,x,x,x,n,x,x,x,x,x
Cc1ccccc1OCC(O)CN1CCN(CC(O)COc2ccccc2C)CC1 (centres undefined),n,n,40,x,n,n,n,n,31,16,n
CSc1nc2ccccc2n1Cc1cccc(F)c1,n,n,n,n,n,n,x,x,x,x,x
CN(C)CCCNc1cc(C(C)(C)C)nc2c(-c3ccccc3)cnn12,x,n,55,x,n,n,n,34,25,20,35
CC(=O)Nc1ccc(S(=O)(=O)NCCC(=O)NCCc2ccc(F)cc2)cc1,n,n,62,n,n,n,n,n,n,n,n
O=[N+]([O-])c1cc(S(=O)(=O)Nc2cccc(Cl)c2)ccc1N/N=C/c1ccc(N2CCOCC2)cc1,x,n,66,x,n,n,53,61,44,61,47
CC(OC(=O)c1ccc(NS(=O)(=O)c2ccc3[nH]c(=O)[nH]c3c2)cc1)C(=O)Nc1ccc(Cl)cc1 (centres undefined),n,n,67,x,n,n,n,n,n,n,n
O=C(CSc1n[nH]c(-c2ccccc2O)n1)N1c2ccccc2Sc2ccccc21,x,n,x,x,x,n,x,x,x,x,x
O=C(CSc1nnc(-c2ccc(Cl)cc2)n1Cc1ccco1)Nc1ccc2c(c1)OCCO2,n,n,n,n,n,n,x,x,x,x,x
CCOC(=O)C1(Cc2cccc(OC)c2)CCN(Cc2cccc(OC)c2OC)CC1,n,n,n,x,n,n,x,x,x,x,x
CCN(CC)S(=O)(=O)c1ccc(/C=C/C(=O)OCC#N)cc1,n,n,n,x,n,n,x,x,x,x,x
O=C1N=c2ccccc2=C1c1sc(=S)n(Cc2ccccc2Cl)c1O,x,n,72,x,n,n,n,38,25,30,30
Cc1ccccc1OCC(O)CN1CCN(c2ccc(Cl)cc2)CC1 (centres undefined),x,n,n,x,n,n,x,x,x,x,x
O=C(Nc1ccccc1)C1CC=CCC1C(=O)OCC1CCCO1 (centres undefined),n,n,55,n,n,n,n,n,n,n,n
COc1ccc(CN2CCc3nc(N4CCC(C)CC4)[nH]c(=O)c3C2)c(O)c1,x,n,x,x,x,n,x,x,x,x,x
Cc1ccc(-c2nnc(-c3ccc(NC(=O)Cc4cccs4)cc3)o2)cc1,n,n,50,n,n,n,n,n,n,n,n
O=C1c2ccccc2C(=O)c2c([N+](=O)[O-])ccc(O)c21,x,n,52,x,n,n,n,43,29,33,36
NS(=O)(=O)c1ccc(CCNc2ncnc3c2c(-c2ccccc2)cn3-c2ccc(F)cc2)cc1,n,n,105,n,n,n,n,n,n,n,n
CCc1nnc(NC(=O)c2ccc(S(=O)(=O)N3CCCCC3C)cc2)s1 (centres undefined),n,n,n,n,n,n,x,x,x,x,x
C/C(=N\Nc1ccc(C(=O)c2c(C)cc3ccccn23)cc1[N+](=O)[O-])c1ccc(O)cc1,x,n,62,x,n,n,n,n,n,12,n
Cn1c(CSCc2ccc(Cl)cc2Cl)n[nH]c1=S,n,n,65,x,n,n,n,n,n,n,n
SMILES,NPY Y1 blocker,EP2 modulator,NPY1 pot ag,NPY-Y2 antag,NPY2 pot ag,EP2 antag,NPY-Y1 pot conf,NPY-Y2 counter,NPY-Y1 ag,NPY-Y2 ag,CNGC counter
COc1ccc(CN2CCc3c(nc(N4CCC(C)CC4)[nH]c3=O)C2)cc1Cn1cccn1,x,n,x,x,x,n,x,x,x,x,x
N#C/C(=C(/O)c1cc2ccccc2o1)c1nc2ccccc2s1,x,n,49,x,n,n,n,n,n,11,n
CC(C)N(C(=O)N1CCC2(CC1)CC(=O)c1ccccc1O2)C(C)C,x,n,x,x,x,n,x,x,x,x,x
CCOC(=O)N1CCN(C(=O)CN(C2CCCCC2)S(=O)(=O)c2c(C)cc(C)cc2C)CC1,n,n,71,n,n,n,n,n,n,n,n
Nc1nc(Cl)cc(N2CCC(c3cc(-c4ccc(Cl)cc4)n[nH]3)CC2)n1,n,n,55,n,n,n,n,n,n,15,n
Cc1ccc(O)c(-c2cc3ccccc3[nH]2)c1,n,n,47,n,n,n,n,n,38,42,31
CC(C)[C@H](Cn1nnc2ccccc21)NC(=O)c1cnn2cccnc12,x,n,x,x,x,n,x,x,x,x,x
Cn1c(N)c(C(=O)Nc2ccc3ccccc3c2)sc1=S,n,n,n,n,n,x,x,x,x,x,x
CCNc1nc(NCC)nc(SCCOC(=O)Nc2ccccc2)n1,n,n,n,n,n,n,x,x,x,x,x
CN1c2ccsc2C(O)=C(C(=O)Nc2ccccc2)S1(=O)=O,n,n,n,n,n,n,x,x,x,x,x
C=CCNC(=O)c1cc(-c2ccc(Cl)cc2Cl)on1,x,n,x,x,x,n,x,x,x,x,x
CC1=C(C)/C(=N\OS(=O)(=O)c2ccccc2)C=CC1=O,n,n,70,n,n,89,n,n,n,13,n
COC(=O)c1cc(C(=O)c2ccc(Cl)cc2)n2c(=O)/c(=C\N(C)C)sc12,n,n,35,x,n,n,n,n,19,12,n
CCC(CC)c1nn2c(N)c(/C=C3\C=Nc4ccccc43)c(=O)nc2s1,x,n,73,x,n,n,95,82,97,85,46
COc1ccc(S(=O)(=O)Nc2ccccc2C(=O)Nc2nc(-c3ccc(F)cc3)cs2)cc1OC,n,n,39,n,n,n,n,n,n,n,n
c1nc2nc3c(c(Nc4ccc5c(c4)CCC5)n2n1)CCC3,x,n,x,x,x,n,x,x,x,x,x
